Shown are actives, neighbours in structure and some others; about 3% of the full set was active somewhere.
Wnt bcat act: Wnt/beta-catenin pathway activators, primary screen, cell-based, plate reader, single point; activation, % at 9.35 µM; Wnt/beta-catenin reporter cell assay, activator; actives 1.2% (n = 300,000); in the data active = activation above about 30%, passing the limit was not always enough; inconclusive = no clear call, values can overlap the other calls;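 also: 0% = neutral control wells and 100% = positive control wells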
MITF act: activators of MITF-driven TRPM1 promoter reporter, primary screen, cell-based, SK-MEL-5, luciferase, single point; activation, % at 12.5 µM; actives 0.75% (n = 300,000); AID 588334, 2011; SK-MEL-5 TRPM1-promoter luciferase, 24 h; % of positive control, neutral wells = 0;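 active = mean activation of at least 80% with every replicate also reaching 80%; inconclusive = mean reaches 80% but some replicate falls short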;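 also: 0% = neutral control wells and 100% = parthenolide positive control wells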
esBAF inh: Bmi1 luciferase reporter increase in mESCs, primary screen, esBAF inhibitor project, mouse ES cells, Bmi1 luciferase knock-in, single point; 24 h; 100% = twice the neutral-well signal; reporter increase, % at 12.5 µM; actives 2% (n = 350,000); AID 602393, 2012; in the data active = activation above about 40%; inconclusive = no clear call, values can overlap the other calls;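 also: 0% = median of the plate's neutral control wells and 100% = double that signal; a rise in the Bmi1 reporter signal indicates esBAF inhibition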
Xi reactivation: activators of inactive X chromosome reactivation, primary screen, imaging, XiGFP fibroblasts, GFP high-content imaging, set 2; XiGFP mouse fibroblasts, % GFP-positive cells imaging, 3 d; cells co-treated with 5-aza-dC sensitizer; scaled so ellipticine positive control = 100%; activation, % at 7.58 µM; actives 0.055% (n = 360,000); AID 743238, 2013;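 active = mean normalized replicate activation at least 10% and every replicate at or above 10%; inconclusive = only one of the two criteria met; inactive = mean below 10% and not all replicates reach 10%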;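 also: 0% = median of on-plate neutral control wells and 100% = ellipticine 6 µM median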
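Material: XiGFP fibroblasts, SV40-immortalized; Buffer or medium: DMEM containing 5-aza-dC; Compound dosing: single point; Times: 3 days compound exposure.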
Casp6 inh: human caspase-6 inhibitors, primary screen, biochemical, VEID-R110 fluorescence, single point, set 2; P55212; purified caspase-6, Z-VEID-R110 cleavage fluorescence; inhibition, % at 12.5 µM; actives 0.53% (n = 350,000); AID 686996, 2013;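 active = mean inhibition across replicates at least about 35%, with every replicate also reaching that limit, limit read from the data; inconclusive = only one of the two criteria met; inactive = neither criterion met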;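 also: 0% = median of neutral control wells and 100% = no fluorescence left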
NSD2 inh: NSD2 histone methyltransferase inhibitors, primary screen, biochemical, AlphaScreen, single concentration, set 2. Histone-lysine N-methyltransferase NSD2 (Homo sapiens), O96028. inhibition, % at 12.5 µM. actives 0.54% (n = 310,000). AID 743445, 2014. NSD2 peptide methylation, 120 min; in the data active = inhibition above about 50%
The depositor's hits bear a star; ? = inconclusive; . = no result shown.

SMILES | Wnt bcat act | MITF act | esBAF inh | Xi reactivation | Casp6 inh | NSD2 inh
O=C(Nc1cccc(Cl)c1)O/N=C\c1ccncc1 | -1 | -11 | 4 | . | -1 | 2
Cc1ccc(Oc2cnc3ccccc3n2)cc1 | . | 109* | 28 | . | . | -2
COc1ccccc1NC(=O)Nc1nc2ccc(S(N)(=O)=O)cc2s1 | 21 | 87* | 48* | 0 | -2 | -2
Cc1nc2ccc(S(=O)(=O)Nc3cc(-c4nc5cccnc5s4)ccc3C)cc2s1 | 18 | . | 61* | 0 | -5 | .
CCn1c(C)nc2cc(C(=O)N/N=C/c3cccc(O)c3O)ccc21 | 41* | 0 | . | 0 | 0 | 1
CN1c2ccsc2/C(=N/Nc2ccccc2)CS1(=O)=O | 6 | -6 | 58* | 0 | 2 | -4
Cn1ccsc1=NC(=O)c1ccc(Cl)cc1 | 15 | 31 | . | 0 | -3 | -5
c1ccc(NC2=Nc3ccccc3CC2)cc1 | . | ? | 46* | . | . | 0
CCOc1ccc(NC(=O)C(=S)NC2CCCCC2)cc1 | -1 | 136* | . | 0 | -2 | -6
NC(=O)c1ccc(NCCc2ccco2)cc1 | 3 | . | -5 | 0 | 4 | .
O=C1O[C@@H](c2ccc(O)cc2)Cc2cccc(O)c21 | -1 | -15 | 6 | 0 | 1 | .
CCOc1ccc(-c2nnc(SCC(=O)N3CCCC3)o2)cc1 | 3 | 28 | 53* | 0 | -3 | -2
CO[C@H]1CN(C)C(=O)c2cc(NC(=O)c3cnccn3)ccc2OC[C@H](C)N(CC2CC2)C[C@H]1C | . | . | . | 0 | 1 | .
Cc1nc(-c2ccccc2)nc2[nH]c(-c3ccccc3)cc(=O)c12 | 6 | 22 | . | . | . | 0
Cc1cccc(C(=O)Nc2sc(-c3ccccc3)cc2C(=O)O)c1 | 26 | 93* | 68* | 0 | 9 | .
CCN(CC)C1CCN(Cc2c(C(=O)N3CCCCCCC3)nc3ccc(Cl)cn23)C1 (centres undefined) | 1 | 2 | 0 | 0 | 64* | 42
COc1ccc(/C=C2\OC(=O)c3c(OC)cccc32)cc1OC | . | 125* | 48* | . | . | -2
CCc1cccc2c(C(=O)COC(=O)c3ccccc3)c[nH]c12 | -2 | 73 | . | 0 | -2 | 4
C/C=C/c1cnc2c(c1)C(=O)N([C@@H](C)CO)C[C@H](C)[C@@H](CN(C)C(=O)CN1CCOCC1)O2 | . | . | 2 | 0 | 4 | .
COc1cccc(C=NNc2nc3ccccc3s2)c1OC | 51* | 43 | . | 0 | -2 | 0
O=C(Nc1ccc(F)cc1)N[C@H]1CC[C@@H](CCNC(=O)c2ccccc2F)O[C@@H]1CO | . | . | . | 0 | 2 | .
O=C(c1ccco1)N1CCn2c1nc1ccccc12 | . | . | 46* | . | . | -1
N#C/C(=C\c1ccc(OCc2ccccc2)cc1)C(N)=O | 41* | 63 | . | 0 | 1 | 4
O=C(C1CC1)N1C[C@H]2[C@@H](c3ccccc31)[C@H](CO)N2C(=O)c1cccc(F)c1 | . | . | 2 | 0 | . | .
Cc1c(C(=O)Nc2ccccc2)sc2nc(-c3ccccc3)cn12 | 58* | 27 | ? | . | . | 1
SMILES | Wnt bcat act | MITF act | esBAF inh | Xi reactivation | Casp6 inh | NSD2 inh
Cc1ccc(C)c(N2N=C(C(=O)OCc3nnc(-c4cccs4)o3)CCC2=O)c1 | -1 | 5 | . | 0 | 4 | 4
COc1cc2c(cc1NC(=O)CSc1ccc(Cl)cc1)oc1ccccc12 | . | -6 | -1 | 0 | . | -2
C[C@H](CO)N1C[C@H](C)[C@H](CN(C)C(=O)Nc2ccc(F)cc2)Oc2ncc(C3=CCCC3)cc2C1=O | . | . | -16 | 0 | 1 | .
O=C(O)c1ccc(NC(=S)NC(=O)c2ccc3ccccc3c2)cc1 | 18 | 2 | 41* | 0 | 3 | 2
CCc1ccc(OCC(=O)NC2CCCCC2)c(Br)c1 | 27 | 101* | ? | 0 | 2 | -3
C[C@@H]1CN([C@@H](C)CO)C(=O)Cc2cc(NC(=O)CCC(F)(F)F)ccc2O[C@@H]1CN(C)Cc1ccccc1 | . | . | -1 | 0 | 2 | .
O=C1N=C(N2CCOCC2)S/C1=C1\C(=O)N(Cc2ccccc2)c2ccccc21 | 6 | 74 | 52* | . | . | -3
Cc1nn2c3c(cnc2c1-c1ccccc1)C(=O)CCC3 | 8 | 41 | ? | . | . | -2
COc1ccccc1CNC(=O)C[C@@H]1C[C@@H]2c3cc(NC(=O)Nc4ccccc4F)ccc3O[C@@H]2[C@@H](CO)O1 | . | . | -1 | 0 | -4 | .
Cc1cc(OCc2cc(C(=O)N(C)Cc3ccccn3)no2)cc(C)c1Cl | ? | 97* | 75* | 0 | -2 | -4
Cc1cc(C=C2C(=O)c3ccccc3C2=O)c(C)n1C | 63* | 8 | -8 | 0 | . | 2
CC(C)CCn1c(=O)c2ccccc2n2c(CCC(=O)NCC3CCCO3)nnc12 (centres undefined) | -1 | 7 | -4 | 0 | 38* | -1
CO[C@H]1CN(C)C(=O)c2ccc(NC(C)=O)cc2OC[C@@H](C)N(Cc2ccccc2F)C[C@H]1C | . | . | 5 | 0 | -4 | .
N#Cc1ccc(C(=O)NN2C(=O)NC3(CCCCC3)C2=O)cc1 | -1 | 3 | 3 | 0 | 2 | 3
Cn1cc(Cl)c(C(=O)Nc2nc3ccc([N+](=O)[O-])cc3s2)n1 | 5 | 7 | . | 0 | -7 | 0
COCCCNC(=O)COc1ccc2oc3c(c2c1)CCCC3 | 0 | -10 | 0 | 0 | -3 | 2
O=C(NCc1ccco1)c1ccc(F)c(S(=O)(=O)N2CCCCC2)c1 | 0 | 0 | . | 0 | -1 | -1
COc1ccc(-c2nc3c4ccccc4ccn3c2CC2CCCCC2)cc1OC | 6 | . | 1 | 0 | -4 | .
Oc1ccc(/C=N/NC(=S)Nc2cccnc2)c(O)c1O | 2 | -27 | 8 | 0 | 49* | .
CO[C@@H]1CN(C)C(=O)c2cc(NC(=O)C3CCC3)ccc2OC[C@@H](C)N(Cc2ccncc2)C[C@H]1C | . | . | 5 | 0 | 2 | .
O=C(NC1CCCCC1)C(=O)c1c[nH]c2ccccc12 | ? | 66 | 45* | 0 | 0 | -3
CN1C(=O)c2cc(NC(=O)c3ccc(C#N)cc3)ccc2OC[C@H]2O[C@@H](CC(=O)NCc3ccc4c(c3)OCO4)CC[C@@H]21 | . | . | -9 | 0 | -3 | .
CC(=O)Nc1cccc2c1O[C@@H](CN(C)C(=O)NC(C)C)[C@H](C)CN(C)C2=O | . | . | . | 0 | . | .
S=C(Nc1ccc(Cl)cc1Cl)NC1CCCCC1 | . | 107* | 84* | . | . | -2
Nc1ccc(Br)c2cccnc12 | 9 | -23 | . | 0 | 30 | 99*
